# Screens deposited in PubChem by The Scripps Research Institute Molecular Screening Center.
# Hits are enriched below; roughly 1.8% of the tested compounds scored in any of these assays.
# M5 antag: human M5 muscarinic receptor antagonists, primary screen, CHO cells, Fluo-8 calcium fluorescence | Muscarinic acetylcholine receptor M5 (Homo sapiens), P08912 | CHO-hM5 cells, ACh EC80 | inhibition, % at 3 µM | 360,000 tested, 0.59% active | AID 624040, 2012;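 active means inhibition above a per-plate cutoff, the mean of that plate's test compounds plus 3 SD, cut at about 27% in these data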;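 further: 0% = acetylcholine EC80 with DMSO and 100% = DMSO without agonist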
# CHRM5 PAM: human M5 muscarinic receptor positive allosteric modulators, primary screen, CHO-K1 cells, Fluo-8 calcium fluorescence. Muscarinic acetylcholine receptor M5 (Homo sapiens), P08912. CHO-K1 hM5, ACh EC20 PAM; 0% = ACh EC20, 100% = ACh EC100. activation, % at 3 µM. 360,000 tested, 0.3% active. AID 624038, 2012;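 active means activation above the run cutoff, the mean activation of all test compounds plus 3 SD, cut at about 18% in these data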
#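 Assay system: CHO-K1 hM5 cells / Incubation: Fluo-8 loading 80 min at 37 °C plus 30 min room temperature / Technique: Fluo-8 calcium dye fluorescence, kinetic read / Repeats: single replicate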
# CHRM4 agonist: human M4 muscarinic receptor agonists, primary screen, CHO-K1 cells, Fluo-8 calcium fluorescence; Muscarinic acetylcholine receptor M4 (Homo sapiens), P08173; CHO-K1 hM4/Gqi5; vehicle 0%, full acetylcholine response 100%; activation, % at 3 µM; 360,000 tested, 0.14% active; AID 624127, 2012;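 active means activation above the run mean over all test wells plus 3 SD, cut at about 32% in these data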;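 further: peak over basal fluorescence ratio per well then scaled between controls; 0% = DMSO wells and 100% = acetylcholine at EC100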
# Target sequence (P08173 whole entry, looked up): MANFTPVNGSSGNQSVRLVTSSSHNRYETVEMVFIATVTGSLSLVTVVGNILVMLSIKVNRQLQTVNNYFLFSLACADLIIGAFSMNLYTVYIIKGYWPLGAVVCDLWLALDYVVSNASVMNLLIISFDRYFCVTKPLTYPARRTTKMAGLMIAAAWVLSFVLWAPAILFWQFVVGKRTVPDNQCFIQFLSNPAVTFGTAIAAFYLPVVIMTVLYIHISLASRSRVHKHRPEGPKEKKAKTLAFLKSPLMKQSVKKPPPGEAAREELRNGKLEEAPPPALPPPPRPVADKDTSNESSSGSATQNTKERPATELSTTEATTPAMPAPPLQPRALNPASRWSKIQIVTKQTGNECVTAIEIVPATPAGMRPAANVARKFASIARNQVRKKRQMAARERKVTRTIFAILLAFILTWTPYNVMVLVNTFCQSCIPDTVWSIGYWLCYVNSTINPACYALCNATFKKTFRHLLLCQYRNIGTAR
# CHRM4 PAM: human M4 muscarinic receptor positive allosteric modulators, primary screen, CHO-K1 cells, Fluo-8 calcium fluorescence; Muscarinic acetylcholine receptor M4 (Homo sapiens), P08173; CHO-K1 hM4/Gqi5, ACh EC20; 0% = ACh EC20, 100% = maximal ACh; activation, % at 3 µM; 360,000 tested, 0.4% active; AID 624126, 2012;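 active means activation above its plate's cutoff, the mean activation of sample wells plus 3 SD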
# M5 ag: human M5 muscarinic receptor agonists, primary screen, CHO-K1 cells, Fluo-8 calcium fluorescence; activation, % at 3 µM; 360,000 tested, 0.19% active; CHO-K1 hM5 cells; 0% DMSO wells, 100% maximal acetylcholine response; Muscarinic acetylcholine receptor M5 (Homo sapiens), P08912; AID 624037, 2012;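 active means activation above the run's mean over test compounds plus 3 SD, cut at about 23% in these data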;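 further: signal is peak over basal fluorescence ratio across the kinetic read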
# M4 antag: human M4 muscarinic receptor antagonists, primary screen, CHO cells, Fluo-8 calcium fluorescence | Muscarinic acetylcholine receptor M4 (Homo sapiens), P08173 | CHO-hM4 cells, ACh EC80 | inhibition, % at 3 µM | 360,000 tested, 0.73% active;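 active means inhibition above its plate's cutoff, the mean inhibition of sample wells plus 3 SD, cut at about 27% in these data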;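 further: 0% = acetylcholine EC80 with DMSO and 100% = DMSO without agonist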
# Numbers without * were called inactive.
SMILES,M5 antag,CHRM5 PAM,CHRM4 agonist,CHRM4 PAM,M5 ag,M4 antag
CCOC(CNC(=O)c1ccc2c(c1)ncn2-c1cccc(F)c1)OCC,28*,-11,1,-4,-1,4
CN(CC/C=C1/c2ccccc2CSc2ccccc21)CCCO,44*,-20,7,-38,-6,65*
O=C(NCc1ccccc1)c1cc(C2CCCCN2C(=O)c2ccc3c(c2)CCO3)on1 (stereo not given),-2,-2,5,4,-1,-5
Cc1ccc(NS(=O)(=O)c2ccc(C(=O)N3CCCC(C(F)(F)F)C3)cc2)cc1 (stereo not given),13,-12,34*,-6,54*,14
Nc1cc(=O)[nH]c(SCCOc2ccccc2)n1,27*,-16,18,-10,-1,2
CCCCCCN1C=CC(=C/C=C(\C#N)C(=O)OCC)C=C1,34*,-22,253*,-21,51*,36*
CNc1nc(NCc2cccc(OC)c2)c2sccc2n1,6,-13,11,-7,9,1
CSc1ccccc1NC(=O)CSCc1ccc(C)cc1,4,3,-2,0,-3,6
CC(C)(C)NC(=O)C(c1cc2ccccc2o1)n1c(=O)c(-c2ccco2)nc2ccccc21 (stereo not given),4,-5,-2,2,1,4
O=C1/C(=C\c2ccc(Cl)c(Cl)c2)CN(C(=O)CCN2CCOCC2)C/C1=C/c1ccc(Cl)c(Cl)c1,17,-1,6,-7,8,43*
CCOC(=O)[C@H]1[C@H]2COc3ccccc3[C@@H]2N2C(=O)CN(CC3CCCO3)C(=O)[C@@]12C (stereo not given in full),-1,4,1,4,6,-3
COc1cc(/C=C2\SC(=Nc3ccc(Cl)c(C(=O)O)c3)NC2=O)c(Br)c(Br)c1O,43*,-34,51*,-19,190*,16
CC1(Oc2ccccc2-c2ccno2)CCN(Cc2csc3ccccc23)C1 (stereo not given),4,-5,1,-8,-1,33*
CSc1ccc(CN2CCC(Oc3ccc(C(=O)N4CCCC4)cc3)CC2)cc1,8,-8,0,-19,-9,29*
O=C(Nc1ccc(Cl)cc1)Nc1nc(-c2ccccc2O)cs1,36*,-31,18,-23,8,29*
COc1cccc(NC(=O)CSc2nc(=O)n(Cc3ccncc3)c3c2CCCC3)c1,-4,6,0,-3,0,11
Cc1ccc(/C(O)=C2\C(=O)C(=O)N(CCCN3CCOCC3)C2c2ccccc2F)cc1 (stereo not given),-1,0,0,3,1,-7
C[C@@H]1CN([C@H](C)CO)S(=O)(=O)c2ccc(Br)cc2O[C@H]1CN(C)C(=O)Nc1ccccc1,-10,5,6,2,0,-11
COc1ccc(-c2sc3ccccc3c2-c2ccc(OCCN(C)C)cc2)cc1,12,-13,4,0,-6,36*
CC(C)Cc1nnc(NC(=O)c2ccc(S(=O)(=O)N3CCCC3)cc2)s1,2,-1,0,-2,-1,-12
O=C(CNC(=O)c1cnccn1)Nc1ccc(F)c(F)c1F,-12,21*,1,7,15,-8
CS(=O)(=O)c1ccc2nc(NC(=O)Nc3cccc(Cl)c3)sc2c1,32*,-24,22,-6,9,16
Cc1ccc(C(=O)Nc2cccc(S(=O)(=O)N3CCCCC3)c2)cc1[N+](=O)[O-],13,5,0,3,1,7
Cc1cccc(C(=O)NNC(=S)NC(=O)c2ccccc2)c1,23,-27,118*,-17,57*,18
Cc1sc2ncn(CC(=O)N3CCCC(C)C3)c(=O)c2c1S(=O)(=O)N1CCCCC1 (stereo not given),1,4,1,-1,0,0
SMILES,M5 antag,CHRM5 PAM,CHRM4 agonist,CHRM4 PAM,M5 ag,M4 antag
CCCC(C)C(=O)OCC(=O)NCc1ccc(OC)c(OC)c1 (stereo not given),-9,5,1,-2,1,0
O=C(Cn1nnc(-c2ccccc2NC(=O)c2cccs2)n1)Nc1ccccc1,0,21*,2,5,-1,-11
COc1ccc(-c2ccc(SCC(=O)N3CC(=O)Nc4ccccc43)nn2)cc1,1,0,0,0,-3,-3
CCN(CC)CC#CCC(O)(c1ccccc1)C1CCCCC1 (stereo not given),72*,-18,2,-25,-10,76*
CC(=O)N1c2ccc(S(=O)(=O)N3CCC(C(=O)N4CCC(C)CC4)CC3)cc2CC1C (stereo not given),3,0,2,0,-2,0
CCOC(=O)C1(CCc2ccccc2)CCN(C2Cc3ccccc3C2)CC1,41*,-20,3,-13,-10,1
OC(CCN1CC2CCC(CC2)C1)(Cc1ccccc1)c1ccco1 (stereo not given),27*,-39,2,-16,-11,34*
CCCCn1c(N)c(N(CCC(C)C)C(=O)C2CC(=O)N(Cc3ccc(C)cc3)C2)c(=O)[nH]c1=O (stereo not given),3,3,1,28*,1,-11
CCN(CC)c1ccc(/C=C(\C#N)C(N)=O)cc1,0,1,2,-3,-4,-5
OCC[C@H]1C[C@@H](O)[C@H](O)[C@@]2(OCc3ccccc32)O1,-1,9,2,-2,4,2
COc1ccccc1OC(=O)CCN1c2ccccc2Sc2ccccc21,9,-8,-1,-2,0,-14
OC(C#CCN1CCOCC1)(c1ccccc1)C1CC1 (stereo not given),0,2,0,2,-4,5
COc1ccc(C2CC(=O)c3cnn(-c4nc(C)cc(C)n4)c3C2)cc1OC (stereo not given),20,44*,6,11,7,24
CCOC(=O)N1CCC(N2CCN(CCC(C)C)C(CCO)C2)CC1 (stereo not given),-3,-3,1,-17,-10,63*
